# Compounds with a hit are over-represented: about 2.8% of the library has one in this group of screens.
# NPY Y1 blocker: NPY-Y1 (human) receptor antagonism; P25929; HEK293-CNG Y1 cells, membrane potential fluorescence; NPY at EC95, then isoproterenol; inhibition, % at 3.6 µM; 200,000 compounds, 1% hits; AID 1040;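 active means inhibition above the campaign mean inhibition of all tested compounds plus 3 SD, cut at about 20% in these data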;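 further: 0% = DMSO wells given NPY plus isoproterenol and 100% = isoproterenol alone without NPY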
# Target sequence (P25929 whole entry, looked up): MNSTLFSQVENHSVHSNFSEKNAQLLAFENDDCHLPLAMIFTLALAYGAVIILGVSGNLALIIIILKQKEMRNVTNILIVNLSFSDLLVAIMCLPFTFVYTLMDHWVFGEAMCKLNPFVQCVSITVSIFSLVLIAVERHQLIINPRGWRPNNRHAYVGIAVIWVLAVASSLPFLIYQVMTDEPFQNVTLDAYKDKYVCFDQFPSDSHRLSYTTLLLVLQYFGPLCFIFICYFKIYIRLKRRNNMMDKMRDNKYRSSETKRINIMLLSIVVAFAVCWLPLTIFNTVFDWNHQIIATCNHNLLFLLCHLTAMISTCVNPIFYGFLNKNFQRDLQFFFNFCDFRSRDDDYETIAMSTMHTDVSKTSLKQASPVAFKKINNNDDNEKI
#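 Material: Y1- and CNG-channel-expressing HEK293 cells / Probe or stimulus: NPY 25 nM then isoproterenol 1 µM plus Ro 20-1724 25 µM / Doses: 3.6 µM single dose, DMSO 0.4% / Schedule: compound incubation 1 h at room temperature, readout 45 min post-stimulation / Signal: membrane potential fluorescence / Benchmarks: isoproterenol-only wells as full block versus NPY-plus-isoproterenol wells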
# NPY-Y1 PAM-ag: potentiates or activates human NPY-Y1 receptor; NPY-Y1 expressing cells, potentiator/agonist activation; activation, % at 3.6 µM; 220,000 compounds, 0.37% hits; in the data active means activation above about 33%, passing the limit was not always enough;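 further: cells stimulated with NPY at EC10 then isoproterenol at EC100; 0% = low agonist plus stimulus and 100% = saturating agonist plus stimulus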
# Measles CPE: protection of cells from measles virus; 140,000 compounds, 1.5% hits; protection (pct of control), % at 4 µM; Measles virus-infected cells, CPE protection, absorbance; in the data active means protection mostly above about 24%, no sharp cut-off; inactive means mostly below about 26%
# Rad51 HR inh: blocks human Rad51 in homologous recombination | inhibition, % at 10 µM | hRad51 DNA strand exchange, fluorescence dequenching | 200,000 compounds, 0.085% hits | Q06609 | AID 1385;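 active means inhibition above 40% at the single screening dose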;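 further: 0% = DMSO control wells and 100% = blanks with heterologous ssDNA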
#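 Test system: preformed human Rad51 ssDNA filaments; also added: Donor/quencher-labelled 47-bp dsDNA substrate; doses: 10 µM final, single point; times: 37 °C 15-min filament assembly, 30-min compound preincubation, 15-min exchange; detection: FRET fluorescence dequenching, excitation 485 nm, emission 520 nm; read-out basis: Fluorescence-based percent inhibition, control- and blank-normalised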
# NPY-Y2 PAM-ag: potentiators or agonists of human neuropeptide Y receptor Y2; P49146; cells expressing NPY-Y2, potentiator/agonist read-out; activation, % at 3.6 µM; 220,000 compounds, 0.45% hits; in the data active means activation above about 27%;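 further: cells stimulated with NPY near EC25 plus isoproterenol at EC100; 0% = vehicle plus submaximal agonist and 100% = vehicle plus saturating agonist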
# Target sequence (P49146 whole entry, looked up): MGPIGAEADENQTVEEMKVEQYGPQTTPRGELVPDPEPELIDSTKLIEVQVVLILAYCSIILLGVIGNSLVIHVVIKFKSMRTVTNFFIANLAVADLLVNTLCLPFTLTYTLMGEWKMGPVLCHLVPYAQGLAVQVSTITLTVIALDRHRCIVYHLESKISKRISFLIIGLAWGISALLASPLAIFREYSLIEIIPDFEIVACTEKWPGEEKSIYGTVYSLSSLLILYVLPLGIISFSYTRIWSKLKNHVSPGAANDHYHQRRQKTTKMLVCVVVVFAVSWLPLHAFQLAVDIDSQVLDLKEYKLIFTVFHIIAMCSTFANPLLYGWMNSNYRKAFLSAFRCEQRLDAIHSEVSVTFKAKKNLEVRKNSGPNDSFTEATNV
# NPY-Y2 antag: antagonists of human neuropeptide Y receptor Y2; P49146; NPY-Y2 expressing cells, antagonist mode; 140,000 compounds, 0.99% hits; inhibition, % at 2.7 µM; in the data active means inhibition above about 17%;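 further: 0% = vehicle with agonist challenge and 100% = reference antagonist with challenge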
# NPY-Y2 confirm: human NPY-Y2 potentiation or agonism, confirmation | shares compounds with NPY-Y2 PAM-ag | cell-based NPY-Y2 potentiator/agonist assay | activation, % at 3.6 µM | 450 compounds, 20% hits | AID 1539; in the data active means activation above about 33%
# NPY-Y1 potentiator: potentiates or activates NPY-Y1, counter-screen for NPY-Y2 hits. shares compounds with NPY-Y2 PAM-ag. Y1 HEK293-CNG cells, membrane potential fluorescence. activation, % at 3.6 µM. 450 compounds, 20% hits; in the data active means activation above about 45%;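 further: cells stimulated with submaximal NPY then isoproterenol with phosphodiesterase inhibitor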
# NPY-Y1 agonist 2: human NPY-Y1 agonism as NPY-Y2 potentiator counter-screen; shares compounds with NPY-Y2 PAM-ag; HEK293 Y1-CNGC, membrane potential fluorescence; activation, % at 3.6 µM; 450 compounds, 37% hits; AID 1702;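 active means activation above the mean of DMSO-only control wells plus 3 SD, cut at about 18% in these data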;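 further: cells stimulated with 1 µM isoproterenol plus the PDE inhibitor Ro 20-1724; 0% = isoproterenol with DMSO and no NPY and 100% = 40 nM NPY; Y1 agonists lower the membrane potential dye signal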
# CNGC inhibitor: blocks CNG channel activity, counter-screen for NPY-Y2 potentiators; inhibition, % at 3.6 µM; 450 compounds, 32% hits; HEK293-CNG parental, isoproterenol cAMP, membrane potential fluorescence; shares compounds with NPY-Y2 PAM-ag; AID 1703;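 active means inhibition above the control-well mean plus 3 SD of those wells, cut at about 22% in these data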;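 further: 0% = DMSO with isoproterenol and 100% = DMSO without isoproterenol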
# Y2 agonist ctr: counter-screen for NPY-Y2 potentiators: agonists of human NPY-Y2; shares compounds with NPY-Y2 PAM-ag; activation, % at 3.6 µM; AID 1710; 450 compounds, 56% hits; HEK293 Y2/CNGC cells, membrane potential fluorescence, agonist mode;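 active means activation above the mean of solvent-only control wells plus 3 SD, cut at about 10% in these data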;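 further: cells stimulated by isoproterenol with no NPY added so direct agonism is tested; 0% = DMSO with isoproterenol alone and 100% = NPY at EC100 plus isoproterenol; agonism lowers probe fluorescence through less cAMP and CNG channel opening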
# Starred values were filed as active, the others as inactive; x = not tested or not shown.
SMILES,NPY Y1 blocker,NPY-Y1 PAM-ag,Measles CPE,Rad51 HR inh,NPY-Y2 PAM-ag,NPY-Y2 antag,NPY-Y2 confirm,NPY-Y1 potentiator,NPY-Y1 agonist 2,CNGC inhibitor,Y2 agonist ctr
CCOC(=O)c1c(C)n(CC(O)CN(C)C)c2cc(Br)c(OC)cc12 (centres undefined),5.2,-5.9,x,25.5,-1.9,x,x,x,x,x,x
CCN(CC)C(=O)c1cc([N+](=O)[O-])cc2c1-c1ccc([N+](=O)[O-])cc1C2=C(C#N)C#N,x,19.2,x,-1.8,8.5,x,x,x,x,x,x
CCOC(=O)c1c(C)[nH]c(C(=O)C(C)Cl)c1C (centres undefined),1.6,3.8,x,-1.0,-12.9,x,x,x,x,x,x
Cc1ccccc1Nc1c(-c2ccncc2)nc2ccc(Br)cn12,-0.7,30.5,4.4,8.1,47.5*,0.3,71.4*,76.3*,57.6*,52.9*,69.7*
COc1ccc(S(=O)(=O)N2CCOCC2)cc1NC(=O)CSc1nnc2ccccn12,-0.1,5.3,x,-4.3,2.4,x,x,x,x,x,x
Cc1cccc(NS(=O)(=O)c2cc(C(=O)N3CCc4ccccc4C3)ccc2Cl)c1C,9.4,-2.0,3.4,3.1,-21.4,5.1,x,x,x,x,x
CCc1ccc(/C(C)=N\Nc2ccc([N+](=O)[O-])cc2)cc1,-6.3,37.5,4.9,-23.8,39.0*,-4.3,20.0,27.2,24.3*,30.4*,29.6*
CCc1c(C)c(C#N)c2[nH]c3ccccc3n2c1=S,x,-3.3,x,17.1,-1.7,x,x,x,x,x,x
CN(C)CCCN(C(=O)c1ccc(Br)s1)c1nc2cc3c(cc2s1)OCO3,7.7,31.2,x,17.4,43.3*,x,66.5*,78.9*,55.0*,66.0*,62.9*
COc1ccc(-c2nc(C#N)c(NCCCn3ccnc3)o2)cc1OC,3.1,4.4,11.8,3.8,0.2,0.3,x,x,x,x,x
O=C(O)c1nn(-c2cccc(Cl)c2)c(=O)cc1O,-7.4,1.5,x,6.1,-0.5,x,x,x,x,x,x
O=c1cc(CSc2nc(NCc3ccccc3)c3ccccc3n2)nc2ccc(Cl)cn12,5.2,3.2,6.5,4.6,-16.0,7.0,x,x,x,x,x
N#Cc1cc(S(=O)(=O)c2ccc(Cl)cc2)c(N)[nH]c1=O,5.1,-13.6,x,-4.1,54.0*,x,-0.5,-2.2,-4.3,3.5,9.7
Cc1ccc(O)c(C2=NCCNC(C(F)(F)F)=C2)c1,-2.0,19.5,29.9,-1.8,1.1,0.8,x,x,x,x,x
O=C(CN1C(=O)NC2NC(=O)NC21)N/N=C/c1ccccc1F (centres undefined),6.6,12.6,x,x,-7.4,x,x,x,x,x,x
CCOC(=O)c1nc(Nc2ccc(Nc3ccccc3)cc2)c2ccccc2n1,-7.5,13.5,x,-4.0,32.8*,x,35.1*,36.5,9.6,18.9,32.8*
Fc1ccc2c(c1)/C(=N/Nc1ccccn1)CCS2,1.3,-4.2,x,-0.7,30.3*,x,9.8,16.1,26.9*,16.6,21.9*
C#CCSc1nc(N)c2c(n1)OC(N)=C(C#N)C2c1cccnc1 (centres undefined),-3.8,3.9,x,-3.9,58.1*,x,21.1,24.9,16.2,-3.7,6.4
Oc1c(C2=NCCNC(C(F)(F)F)=C2)ccc2ccccc12,-11.6,35.0,x,10.8,30.9*,x,36.0*,49.7*,38.5*,32.3*,42.2*
O=C1c2cccnc2C(Nc2ccc(F)c(Cl)c2)N1Cc1cccs1 (centres undefined),-6.5,-1.9,x,10.1,-4.1,x,x,x,x,x,x
CCn1[nH]c(=O)c(=Nc2c(C)n(C)n(-c3ccccc3)c2=O)cc1-c1ccc(Cl)cc1,-7.2,52.6,17.9,-33.2,41.5*,1.2,38.2*,59.6*,42.9*,53.0*,30.3*
CC(C)NC(=O)COC(=O)/C=C/c1ccco1,4.4,11.7,10.4,7.5,-3.1,4.1,x,x,x,x,x
Cc1cc(C)nc(Nc2n[nH]c(-c3ccc(C(C)(C)C)cc3)n2)n1,0.6,9.3,x,2.8,1.3,x,x,x,x,x,x
O=C(O)C1CC1C(=O)Nc1cc(F)ccc1F (centres undefined),-1.2,7.4,x,x,27.7*,x,-4.6,-0.1,-0.7,-0.4,-2.8
O=C(O)C1CC=CCC1C(=O)N1CCN(c2nc(-c3ccccc3)c3ccccc3n2)CC1 (centres undefined),14.3,43.4,24.2,x,36.6*,7.3,16.5,2.1,17.9*,-5.7,14.3*
SMILES,NPY Y1 blocker,NPY-Y1 PAM-ag,Measles CPE,Rad51 HR inh,NPY-Y2 PAM-ag,NPY-Y2 antag,NPY-Y2 confirm,NPY-Y1 potentiator,NPY-Y1 agonist 2,CNGC inhibitor,Y2 agonist ctr
FC(F)(F)c1cnc(NNC(=S)Nc2ccc(Cl)cc2)c(Cl)c1,-5.2,38.0,13.3,0.2,41.9*,5.3,8.3,-26.5,-14.3,-7.4,16.3*
Cc1ccc(C)c2[nH]c(=O)c(C(c3nnnn3C(C)(C)C)N3CC=C(c4ccc(F)cc4)CC3)cc12 (centres undefined),-1.5,-15.4,5.5,5.6,-4.7,-0.1,x,x,x,x,x
COc1ccc(C2C(C(=O)c3cccs3)=C(O)C(=O)N2c2cccc(C)n2)cc1 (centres undefined),x,22.5,x,-29.8,9.0,x,x,x,x,x,x
O=C(Nc1cccc(S(=O)(=O)NC2=NCCCCC2)c1)C1COc2ccccc2O1 (centres undefined),1.6,-11.1,x,6.4,-14.9,x,x,x,x,x,x
COc1ccc(-c2csc(C)n2)cc1OC,-8.4,-12.8,10.6,-2.0,7.8,-1.5,x,x,x,x,x
Cc1cc(Nc2ccccc2)nc(-c2ccccc2O)n1,-6.4,1.2,17.6,-1.6,33.8*,-4.6,36.6*,42.6,28.7*,26.6*,37.1*
COc1ccc(C(=O)N2CCC(O)(c3ccc(Cl)cc3)CC2)cc1OC,x,21.9,x,x,95.2*,x,-2.1,-9.9,-6.8,3.2,0.3
COc1ccc(C2CC(c3ccc4ccccc4c3)=NN2C(=O)CSc2ncccn2)cc1 (centres undefined),10.9,-1.1,10.2,-2.2,-18.0,7.6,x,x,x,x,x
O=C(c1ccco1)N1CCN(C(=O)c2sccc2-c2ccccc2)CC1,4.4,4.2,8.5,0.8,26.6*,8.7,-3.1,-7.6,-15.2,-12.6,-17.6
COc1ccc(C)cc1NC(=O)c1ccccc1NS(=O)(=O)c1ccc(Cl)s1,7.2,-2.1,x,-20.5,57.5*,x,-6.3,-46.4,-30.4,-23.1,-10.9
Cc1cc(CN(C)C(=O)c2cc(COc3ccc4ncccc4c3)on2)on1,-3.5,-7.8,x,x,37.9*,x,-6.0,-44.0,-28.4,-12.2,-11.1
Oc1ccccc1N=Nc1nc(-c2ccccc2)c(-c2ccccc2)[nH]1,-1.6,47.5,-0.7,-5.0,44.9*,-9.1,57.1*,69.2*,63.6*,61.3*,63.5*
